Source: PubChem (Broad Institute)
Most compounds without a hit are left out; they make up all but 3.5% or so of the library.
HIV Env fusion = inhibitors of HIV-1 Env-driven cell-cell fusion, primary screen, HeLa-JRFL effector, CEM21 target cells, luciferase; 360,000 compounds, 1.1% hits; AID 651610, 2012; inhibition, % at 12.3 µM;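 active = mean replicate inhibition score of at least 50 and every replicate individually at or above 50; inconclusive = only one of the two criteria met; inactive = mean below 50 and not all replicates reaching 50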;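 also: 0% = plate neutral controls and 100% = maraviroc near 300 nM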
ERAP1 inh = human ERAP1 aminopeptidase inhibitors, primary screen, biochemical, single point, plate reader | 340,000 compounds, 0.15% hits | Endoplasmic reticulum aminopeptidase 1 (Homo sapiens), Q9NZ08 | inhibition, % at 10.7 µM | recombinant ERAP1, Leu-AMC fluorescence, 60 min | AID 652197, 2013;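 active = mean replicate inhibition of at least 30%, or all replicates individually reaching that 30% level; inactive = mean below 30% and not every replicate reaching it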;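 also: 0% = neutral control wells and 100% = L-leucinethiol positive control wells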
Cneo AK release = Cryptococcus neoformans cell lysis inducers, primary screen, AK release luminescence, single concentration; C. neoformans lysis, adenylate kinase release luminescence, 4 h; normalised: neutral wells 0, clomiphene wells 100; lysis activity, % at 15 µM; 360,000 compounds, 0.2% hits; AID 651654, 2012;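 active = mean lysis activity across replicates of at least 80%, whatever share of replicates individually reach that level; inactive = mean lysis activity below 80%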
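Material: C. neoformans cells | Amount: Yeast cell density of 5 × 10^6 cells/mL | Medium: Fresh YPD growth medium | Dosing: Single dose | Times: Static 4 h at 37 °C with compound, 1 h detection | Detection: AK luminescence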
MITF TRPM1 HTS = activators of MITF-driven TRPM1 promoter reporter, primary screen, cell-based, SK-MEL-5, luciferase, single point | activation, % at 12.5 µM | SK-MEL-5 TRPM1-promoter luciferase, 24 h; % of positive control, neutral wells = 0 | 300,000 compounds, 0.75% hits;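 active = mean activation of at least 80% with every replicate also reaching 80%; inconclusive = mean reaches 80% but some replicate falls short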;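 also: 0% = neutral control wells and 100% = parthenolide positive control wells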
esBAF inh = Bmi1 luciferase reporter increase in mESCs, primary screen, esBAF inhibitor project, mouse ES cells, Bmi1 luciferase knock-in, single point; 24 h; 100% = twice the neutral-well signal; reporter increase, % at 12.5 µM; 350,000 compounds, 2% hits; in the data active = activation above about 40%; inconclusive = no clear call, values can overlap the other calls;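 also: 0% = median of the plate's neutral control wells and 100% = double that signal; a rise in the Bmi1 reporter signal indicates esBAF inhibition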
Wnt act = Wnt/beta-catenin pathway activators, primary screen, cell-based, plate reader, single point; Wnt/beta-catenin reporter cell assay, activator; activation, % at 9.35 µM; 300,000 compounds, 1.2% hits; in the data active = activation above about 30%, passing the limit was not always enough; inconclusive = no clear call, values can overlap the other calls;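 also: 0% = neutral control wells and 100% = positive control wells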
The depositor's hits bear a star; ? = inconclusive; . = not tested or not shown; [ ] = remark or other dose.

SMILES	HIV Env fusion	ERAP1 inh	Cneo AK release	MITF TRPM1 HTS	esBAF inh	Wnt act
O=C(N/N=C/c1ccc(O)cc1)c1cc(-c2ccc3c(c2)OCO3)n[nH]1	.	7	-9	6	23	0
O=C(Nc1cccnc1Cl)c1cc2ccccc2o1	-57	5	-7	71	19	49*
CC1(C)CC(=O)C(=Cc2cn(-c3ccccc3)nc2-c2ccc(Cl)cc2)C(=O)C1	.	.	6	13	83*	.
c1ccc(-c2ccc3ccccc3n2)cc1	.	-2	0	.	37	47*
Cc1ccc(N2CC(O)(c3cccs3)[N+]3=C2CCCC3)cc1 (centres undefined)	-3	0	.	2	.	-1
CCOC(=O)c1nc(Nc2ccc(N3CCC(C)CC3)cc2)c2ccccc2n1	62*	-5	-4	8	-13	-2
CN(C)/C=C/C=C1C(=O)CCCC1=O	-3	.	-15	-3	-2	73*
COc1cc2c(cc1OC)CN(c1ccc(C(F)(F)F)cn1)CC2	-20	-6	-12	37	41*	4
Cc1sc2ncnc(N3CCN(S(=O)(=O)c4ccc(Br)cc4)CC3)c2c1C	78*	-1	-4	-18	-9	-4
CC(C)(C)C(=O)N1CCc2cc(-c3csc(N)n3)ccc21	.	.	-9	-13	-54	.
O=C(C[n+]1ccc(C(=O)N/N=C/c2ccc(O)cc2)cc1)c1ccccc1	-41	.	2	8	11	-2
C=C1c2cccc(O)c2C(=O)C2C(=O)[C@]3(O)C(=O)C(C(N)=O)C(=O)[C@@H](N(C)C)[C@@H]3[C@@H](O)[C@H]12 (some centres undefined)	60*	7	2	-10	-4	-3
COc1ccccc1S(=O)(=O)N[C@H]1CC[C@@H](CCNC(=O)C2CC2)O[C@@H]1CO	-22[16.7 µM]	0	0	.	2	.
Cc1ccc(/C=N/Nc2ccccn2)s1	-34	1	-1	104*	57*	19
COc1ccc(C(=O)/C=C(\C)Nc2ccc3c(c2)OCO3)cc1	-69	.	-1	.	62*	?
O=C1C(C=NCCN2CCOCC2)=C(O)c2ccccc21	-34	.	-6	35	51*	34*
CNC(=O)c1ccsc1NC(=O)c1ccc2c(c1)CCCC2	-128	-3	-6	52	56*	19
C[C@@H]1CCCCO[C@H](CN(C)C(=O)Nc2ccc(F)cc2)[C@@H](C)CN([C@H](C)CO)C(=O)c2cc(NC(=O)CCC(F)(F)F)ccc2O1	-32[16.7 µM]	0	-4	.	-1	.
Cc1noc(C)c1NC(=O)Nc1cccc2c1O[C@@H](CN(C)Cc1ccc(Oc3ccccc3)cc1)[C@H](C)CN([C@@H](C)CO)C2=O	-1[16.7 µM]	-1	-1	.	3	.
O=C(C[C@H]1CC[C@H]2[C@@H](COC[C@H](O)CN2C(=O)Nc2cc(Cl)cc(Cl)c2)O1)NCC1CCCCC1	.	0	-2	.	-1	.
COCCNC(=O)C1CC(c2ccc([N+](=O)[O-])cc2)=NO1 (centres undefined)	-3	0	0	10	4	-1
O=C(N=Nc1c(O)n(Cc2ccccc2)c2ccccc12)c1ccc(O)cc1	-49	.	0	150*	.	.
Brc1ccc(C2=NC(Cc3ccccc3)CO2)cc1 (centres undefined)	-43	-1	-1	.	68*	20
N#C[C@H]1N[C@H](CO)[C@H]1c1ccc(C#Cc2cccnc2)cc1	-10[16.7 µM]	-2	-4	.	1	.
COCCC(=O)N1CCC(Oc2ccc(C(=O)N3CCCCCC3)cc2)CC1	-5	-1	-1	11	1	1
C[C@H]1CNC(=O)c2c(C(=O)N(C)Cc3ccccc3)ncn21	18	-6	.	.	.	-3
